A selection: hits, their analogues and other compounds. The true share with any hit is near 8.4%.
Cav3 T inh: human Cav3.2 channel inhibition, primary screen; AID 449739; O95180; 100,000 compounds, 4% hits; Cav3.2-expressing cells, Fluo-4 calcium fluorescence FDSS; stronger effect = lower value; B-score at 10 µM;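 active means single-dose well whose peak fluorescence ratio is a statistical outlier from its plate by either plate-standardised score or position-corrected B-score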
Ecoli tolC: E. coli tolC mutant growth inhibition; E. coli BW25113 tolC mutant growth, OD615; 65,000 compounds, 2.2% hits; growth inhibition, % at 10 µM (by protocol);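 active means growth inhibition at or above a cutoff equal to the mean over every tested compound plus 3 SD, cut at about 60% in these data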;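 further: growth measured after 20 h incubation at 37 °C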
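Assay system: tolC-deleted E. coli BW25113. Medium: kanamycin-containing LB broth (50 µg/mL). Dosing: 10 µM final, single dose. Timing: bacterial growth with compound for 20 h at 37 °C. Detection: A615 absorbance measurement. Read-out basis: growth inhibition in percent.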
PostGolgi yeast: growth inhibition of a yeast mutant, post-Golgi transport screen; post-Golgi transport phenotypic cell assay; AID 739; 98,000 compounds, 0.9% hits; inhibition, % at 10 µM;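 further: yeast cells grown in 1536-well plates; yeast grown about 18 h at 30C before absorbance read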
E coli WT exp: blocks growth of wild type E. coli BW25113. OD600 absorbance. growth inhibition, % at 100 µM. 98,000 compounds, 0.15% hits;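 active means growth inhibition above about 50% at one test dose, limit read from the data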;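 further: growth measured after 20 h incubation at 37 °C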
PostGolgi ctrl: growth of the yeast control strain, post-Golgi counter-screen. efflux-deficient yeast background strain, growth absorbance A615, 16 h. inhibition, % at 10 µM. 98,000 compounds, 5% hits. AID 738
The depositor's hits bear a star; . = no result given. Unless noted, no stated cut-off is given here; in the data, active means inhibition above about 30%; inactive means the rest.

SMILES	Cav3 T inh	Ecoli tolC	PostGolgi yeast	E coli WT exp	PostGolgi ctrl
C=C(Cl)COc1ccc2c(CCCC)cc(=O)oc2c1	-1.3	.	-1	4	31*
O=C(CSc1nnc(Cc2cccs2)n1Cc1ccco1)Nc1ccc(Br)cc1	-4*	100*	2	-9	15
CCCCn1c(=O)c(-c2ccccc2)c(O)c2ccccc21	0.21	29	19	-3	32*
COc1ccc(C2SCC(=O)N2CC23CC4CC(CC(C4)C2)C3)cc1 (stereo not drawn)	-1.2	.	16	-8	60*
CCCCc1nc2ccccc2c(=O)n1NC(=O)c1c(O)c2c(n(CC(C)C)c1=O)CCCC2	-9.9*	14	-4	-11	9
CN(C)c1nc2n(c(=S)n1)CCS2	-0.32	-2	0	-5	4
CC(Oc1ccc(Cl)cc1)c1ccnn1S(=O)(=O)c1ccc(Cl)cc1 (stereo not drawn)	-2.1	.	22	-1	10
CCOC(=O)c1sc(NC(=O)c2cc(-c3ccccc3C)nc3ccccc23)c(C#N)c1C	-6.8*	.	10	2	12
COc1ccc(OC)c(N(CC(=O)NCc2cccnc2)S(C)(=O)=O)c1	0.18	-4	4	3	-4
Cc1ccccc1-c1nnc(SCc2ccc(F)cc2)o1	-3.5	54	-2	-1	35*
Cc1oc2nc(SCC(=O)N3CCCCC3)nc(N)c2c1C	.	0	.	.	.
CCCn1c(SCCc2ccccc2)nc2c1c(=O)[nH]c(=O)n2C	-0.59	-2	2	-5	20
N#CC1=C(N)Oc2cc(O)ccc2C1c1cccs1 (stereo not drawn)	-3	17	-7	-3	-1
CC(NC(=O)Cn1cnnn1)C12CC3CC(CC(C3)C1)C2 (stereo not drawn)	0.41	-15	18	-1	14
CCOC(=O)C1(Nc2nccs2)Sc2ccccc2NC1=O (stereo not drawn)	-0.87	7	0	5	9
CC(C)Oc1ccc(NC(=O)c2ccncc2)cc1	0.38	-12	0	-1	-1
N#CCC(=O)N/N=C/c1ccc(Sc2nc3ccccc3s2)o1	-5.3*	.	-1	1	16
Cc1cc(NC(=O)CCC(=O)N(CC(=O)NCC2CCCO2)Cc2ccc(F)cc2)no1 (stereo not drawn)	0.56	.	.	.	.
Cc1ccc(C)c(-c2nn(-c3cc(N4CCN(CCO)CC4)ccc3[N+](=O)[O-])c(=O)c3ccccc23)c1	1.1	.	-2	-7	48*
Cc1ccc(SC/C(O)=C(\C#N)c2nc3ccccc3n2C)cc1	-0.41	3	-2	0	37*
O=c1[nH]ncn2cccc12	0.2	-28	-4	17	-2
O=C(Cn1nc(-c2ccc(Cl)cc2)c2ccccc2c1=O)Nc1cccnc1	-2.3	.	2	4	12
Cc1c(C(=O)O)sc(=S)n1-c1ccccc1	0.11	10	-1	-2	-1
Cc1ccc(-c2csc(NC(=O)CSc3nc(C)cs3)n2)cc1	-4.6*	.	.	.	.
Cc1sc(NC(=O)c2ccco2)c(C(c2cccnc2)N2CCC(C)CC2)c1C (stereo not drawn)	-1.5	.	86*	-1	41*
SMILES	Cav3 T inh	Ecoli tolC	PostGolgi yeast	E coli WT exp	PostGolgi ctrl
CC(=O)C1=C(C)NC(SCC(=O)c2cc(Cl)ccc2Cl)=C(C#N)C1c1ccco1 (stereo not drawn)	-3.7*	36	.	.	.
CC(C(=O)OCC(=O)Nc1ccc(S(=O)(=O)N2CCCCC2)cc1)N1C(=O)c2ccccc2C1=O (stereo not drawn)	-5.7*	.	2	2	1
Cc1cccc(OCc2nc(C#N)c(N3CC(C)CC(C)C3)o2)c1 (stereo not drawn)	-7.3*	56	-3	-5	12
CC1CCCN(c2nc3c(c(=O)[nH]c(=O)n3C)n2CCCc2ccccc2)C1 (stereo not drawn)	-5.6*	32	3	0	35*
O=C(NC(C(=O)c1ccccc1)N1CCOCC1)c1cccs1 (stereo not drawn)	.	-9	5	3	33*
COc1ccc(-c2nnc(SCC(=O)N3c4ccccc4Sc4ccccc43)o2)cc1	-5.6*	.	.	.	.
CCOc1ccc2ccccc2c1C(=O)Nc1cc(=O)n(C)c(=O)n1C	0.58	0	3	-3	11
Cc1ccc(C)c(S(=O)(=O)NCc2ccc(C(=O)N3CCC(Cc4ccccc4)CC3)cc2)c1	-3.9*	.	6	-15	17
O=c1c2ccccc2nc(/C=C/c2ccc([N+](=O)[O-])o2)n1CCCO	-0.54	.	91*	31	62*
O=C(NCc1ccccc1)c1c(O)c2cccc3c2n(c1=O)CCC3	-2.3	19	10	-13	9
CCOc1ccc(C(=O)O)cn1	1.7	.	.	.	.
